Consider one compound from ChEMBL document CHEMBL1649548, “Pharmacodynamics of SMP-601 (PTZ601) against vancomycin-resistant Enterococcus faecium and methicillin-resistant Staphylococcus aureus in neutropenic murine thigh infection models” (Antimicrob Agents Chemother, 2009).

The nature of series [1]: fT>MIC required for inducing 2-log killing effect in methicillin-resistant Staphylococcus aureus TL-3677-infected mouse. Format: functional.
Series [2] is described as follows: fT>MIC required for bacteriostatic effect in vancomycin-resistant Enterococcus faecium TL-3621-infected mouse. The series is classed as functional. In outline: (§1)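 Neutropenic ICR mice (cyclophosphamide), thighs inoculated with ~10^5–10^6 CFU/ml in BHIB with 1% carrageenan 2 h before therapy. Total 2.5–640 mg/kg sc over 24 h in 1–12 doses, with cilastatin 100 mg/kg.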

Series [3] is described as follows: fT>MIC required for inducing 1-log killing effect in methicillin-resistant Staphylococcus aureus TL-3677-infected mouse. The series is classed as functional.
Series [4] in a line: Protein binding in mouse serum at 30 ug/ml by ultrafiltration method. The note with it: read-out: PB (converted). The series is classed as ADME, cell-free.
A short description of series [5]: fT>MIC required for inducing 2-log killing effect in vancomycin-resistant Enterococcus faecium TL-3273-infected mouse. The series is classed as functional. In outline: as §1
Series [6] can be described thus: fT>MIC required for inducing 2-log killing effect in vancomycin-resistant Enterococcus faecium TL-3621-infected mouse. Format: functional. In outline: as §1
Series [7] has as its system Enterococcus faecium. The series can be described thus: Antibacterial activity against vancomycin-resistant Enterococcus faecium TL-3273 at 0.5 to 8 ug/mL by time-kill analysis in presence of 1% carrageenan. Format: functional, organism-based.
A short description of series [8]: fT>MIC required for inducing 1-log killing effect in methicillin-resistant Staphylococcus aureus SP-12249-infected mouse. The series is classed as functional.
The nature of series [9]: Protein binding in mouse serum at 10 ug/ml by ultrafiltration method. The conditions noted are these: read-out: PB (converted). Format: ADME, cell-free.
The test system of series [10] is Enterococcus faecium. The experiment in a line: Antibacterial activity against vancomycin-resistant Enterococcus faecium TL-3621 by broth microdilution method. Format: functional. In outline:
(§2)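 CLSI broth microdilution in cation-adjusted Mueller-Hinton broth; final inoculum approx. 10^5 CFU/well.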
(In general: Broth dilution looks for growth in wells or tubes with falling amounts of substance.)

The nature of series [11]: fT>MIC required for inducing 1-log killing effect in vancomycin-resistant Enterococcus faecium TL-3621-infected mouse. The series is classed as functional. The method, boiled down: as §1
Series [12] in a line: fT>MIC required for bacteriostatic effect in vancomycin-resistant Enterococcus faecium TL-3273-infected mouse. Format: functional. In outline: as §1
The nature of series [13]: Protein binding in mouse serum at 100 ug/ml by ultrafiltration method. The series is classed as ADME, cell-free. The note with it: read-out: PB (converted).
The subject of series [14] is Staphylococcus aureus. The series can be described thus: Antibacterial activity against methicillin-resistant Staphylococcus aureus TL-3677 by broth microdilution method. The series is classed as functional. The method, boiled down: as §2
Series [15] relates to Staphylococcus aureus. The experiment in a line: Antibacterial activity against methicillin-resistant Staphylococcus aureus SP-12249 by broth microdilution method. Format: functional. In outline: as §2
Series [16] can be described thus: fT>MIC required for inducing 1-log killing effect in vancomycin-resistant Enterococcus faecium TL-3273-infected mouse. The series is classed as functional. The method, boiled down: as §1
Series [17] is described as follows: fT>MIC required for bacteriostatic effect in methicillin-resistant Staphylococcus aureus SP-12249-infected mouse. Format: functional.
Series [18] is described as follows: fT>MIC required for bacteriostatic effect in methicillin-resistant Staphylococcus aureus TL-3677-infected mouse. The series is classed as functional.
Series [19] deals with Enterococcus faecium. The series can be described thus: Antibacterial activity against vancomycin-resistant Enterococcus faecium TL-3273 by broth microdilution method. Format: functional. In outline:
as §2

Series [20] relates to Enterococcus faecium. The series can be described thus: Antibacterial activity against vancomycin-resistant Enterococcus faecium TL-3273 infected in ICR mouse assessed as reduction in bacterial burden at 2.5 to 640 mg/kg, sc in presence of 1% carrageenan. Format: functional, organism-based. In outline:
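Male ICR mice made neutropenic with cyclophosphamide sc (150 mg/kg day −4, 100 mg/kg day −1). Thighs inoculated with ~10^5–10^6 CFU/ml in BHIB plus 1% carrageenan, 2 h before therapy. Total 2.5–640 mg/kg sc over 24 h in 1–12 divided doses, each with cilastatin 100 mg/kg. Thighs homogenised at 24 h, CFU plated; two mice (four thighs) per group.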

A short description of series [21]: fT>MIC required for inducing 2-log killing effect in methicillin-resistant Staphylococcus aureus SP-12249-infected mouse. The series is classed as functional.

In brackets after ≈: the same amount, converted by molar mass. Activity calls are given as the source filed them.

The MIC is the smallest concentration in the dilution series that meets the test's criterion for growth inhibition. Low readings indicate a more susceptible organism, high ones a less susceptible organism. Take `C[C@H]1C=C(c2csc(SC3=C(C(=O)O)N4C(=O)[C@H]([C@@H](C)O)[C@H]4[C@H]3C)n2)CN1` [RAZUPENEM]: the “fT>MIC” value in series [1] is 32%; in [2] it was 10%; in [3] it was 27%; in series [5], 16%; in series [6] it was 19%; in series [8] it was 30%. Besides, the “fT>MIC” value in series [11] is listed as 14%; in series [12], 9%; in series [16], 12%; in series [17] it was 23%; in [18], 23%; in series [21], 37%. The fraction unbound at 30 ug/ml in [4] is 0.24. Moreover, the result with Enterococcus faecium [7] and in the series on Enterococcus faecium [20] was Active. The fraction unbound at 10 ug/ml in series [9] is 0.25. The MIC against Enterococcus faecium [10] is 2 µg/mL (≈ 4.91 µM); in the series with Staphylococcus aureus [14] it was 0.12 µg/mL (≈ 0.294 µM); in the series on Staphylococcus aureus [15], 1 µg/mL (≈ 2.45 µM); against Enterococcus faecium [19], 2 µg/mL (≈ 4.91 µM). Besides, the fraction unbound at 100 ug/ml in [13] is 0.22.
